Measurements from ChEMBL document CHEMBL1150426, “New C5-alkylated indolobenzazepinones acting as inhibitors of tubulin polymerization: cytotoxic and antitumor activities” (J Med Chem, 2008).
Each block holds one compound with its values, some of them ahead of it. Active and inactive are the calls of the source. The rule behind the calls is not given here.

Assays:
KB = assay: Cytotoxicity against human KB cells after 72 hrs; assay type: functional, cell-based
Outline: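 KB cells in EMEM (4.5 g/L glucose, 10% FCS, 1% glutamine) seeded 5 × 10³/well, dosed after 24 h with compound in DMSO (<0.1%). 72 h exposure, then resazurin 2 h; fluorescence ex 560/em 590 nm. IC50 = 50% fluorescence decrease versus untreated; triplicate.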

K562 [1] = assay: Cell cycle arrest in human K562 cells assessed as accumulation at G2/M phase at 0.5 uM after 24 hrs by flow cytometry; assay type: functional
Outline: (§1)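 Exponentially growing K562 cells exposed to compound or DMSO for 6, 16 or 24 h; cell-cycle phase distribution determined by flow cytometry; data representative of three independent experiments.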

MDA-MB-435 = assay: Antiproliferative activity against human MDA-MB-435 cells after 72 hrs; assay type: functional, cell-based; conditions: MDA-MB-435, 72 h
Outline: (§2)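 Cells were seeded at 5 × 10³ per well and cultured for 24 h. Test compound in DMSO (under 0.1%) was then added for 72 h. Resazurin was added for 2 h, and fluorescence was read at ex 560 nm / em 590 nm. IC50 was taken as the concentration giving a 50% fall in fluorescence versus untreated cells. Runs were done in triplicate.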

K562 [2] = assay: Cell cycle arrest in human K562 cells assessed as accumulation at G2/M phase at 0.05 uM after 24 hrs by flow cytometry; assay type: functional; outline: as §1
MCF7 [3] = assay: Cell cycle arrest in human MCF7 cells assessed as accumulation at G2/M phase at 0.05 uM after 24 hrs by flow cytometry
K562 [4] = assay: Cell cycle arrest in human K562 cells assessed as accumulation at G2/M phase at 1 uM after 24 hrs by flow cytometry; assay type: functional; conditions: in the assay text read “at 0.1 uM” for “at 1 uM”; outline: as §1
K562 [5] = assay: Cell cycle arrest in human K562 cells assessed as accumulation at G2/M phase at 1 uM after 6 hrs by flow cytometry; assay type: functional; outline: as §1
L1210 = assay: Antiproliferative activity against mouse L1210 cells after 72 hrs; assay type: functional, cell-based; conditions: L1210, 72 h; outline: as §2
K562 [6] = assay: Cell cycle arrest in human K562 cells assessed as accumulation at S phase at 0.5 uM after 16 hrs by flow cytometry; assay type: functional; outline: as §1
K562 [7] = assay: Antiproliferative activity against human K562 cells after 72 hrs; assay type: functional, cell-based; conditions: K562, 72 h; outline: as §2
A549 = assay: Antiproliferative activity against human A549 cells after 72 hrs; assay type: functional, cell-based; conditions: A549, 72 h; outline: as §2
K562 [8] = assay: Cell cycle arrest in human K562 cells assessed as accumulation at G0/G1 phase at 1 uM after 24 hrs by flow cytometry; assay type: functional; outline: as §1
K562 [9] = assay: Cell cycle arrest in human K562 cells assessed as accumulation at G2/M phase at 0.5 uM after 16 hrs by flow cytometry; assay type: functional; outline: as §1
MDA-MB-231 [10] = assay: Cell cycle arrest in human MDA-MB-231 cells assessed as accumulation at G2/M phase at 0.1 uM after 24 hrs by flow cytometry
K562 [11] = assay: Cell cycle arrest in human K562 cells assessed as accumulation at G0/G1 phase at 0.5 uM after 24 hrs by flow cytometry; assay type: functional; outline: as §1
K562 [12] = assay: Cell cycle arrest in human K562 cells assessed as accumulation at S phase at 0.05 uM after 6 hrs by flow cytometry; assay type: functional; outline: as §1
K562 [13] = assay: Cell cycle arrest in human K562 cells assessed as accumulation at S phase at 1 uM after 16 hrs by flow cytometry; assay type: functional; outline: as §1
MDA-MB-231 [14] = assay: Antiproliferative activity against human MDA-MB-231 cells after 72 hrs; assay type: functional, cell-based; conditions: MDA-MB-231, 72 h; outline: as §2
K562 [15] = assay: Cell cycle arrest in human K562 cells assessed as accumulation at G0/G1 phase at 0.5 uM after 16 hrs by flow cytometry; assay type: functional; outline: as §1
MDA-MB-231 [16] = assay: Induction of apoptosis in human MDA-MB-231 cells assessed as activation of caspase 7 at 0.01 to 1 uM after 24 hrs by microtitre plate fluorimeter; assay type: functional, cell-based
Outline: (§3)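 Cells seeded 5 × 10⁴/well, then after 24 h given compound at 1, 0.1 or 0.01 µM, or 0.1% DMSO as negative control, for 24 h. Caspase-3/7 substrate in homogeneous assay buffer added; fluorescence read at 527 nm after 1 h.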

K562 [17] = assay: Cell cycle arrest in human K562 cells assessed as accumulation at G0/G1 phase at 0.05 uM after 16 hrs by flow cytometry; assay type: functional; outline: as §1
K562 [18] = assay: Cell cycle arrest in human K562 cells assessed as accumulation at S phase at 0.05 uM after 24 hrs by flow cytometry; assay type: functional; outline: as §1
K562 [19] = assay: Cell cycle arrest in human K562 cells assessed as accumulation at S phase at 0.5 uM after 6 hrs by flow cytometry; assay type: functional; outline: as §1
MDA-MB-231 [20] = assay: Cell cycle arrest in human MDA-MB-231 cells assessed as accumulation at G2/M phase at 0.05 uM after 24 hrs by flow cytometry
HCT-116 [21] = assay: Induction of apoptosis in human HCT116 cells assessed as activation of caspase 7 at 0.01 to 1 uM after 24 hrs by microtitre plate fluorimeter; assay type: functional, cell-based; outline: as §3
MDA-MB-231 [22] = assay: Effect on cell morphology in human MDA-MB-231 cells assessed as change in cell size and shape at 0.050 uM after 24 hrs; assay type: functional, cell-based
Outline: (§4)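 MDA-MB231 cells on chamber slides treated 24 h at 50 nM, fixed in 3.7% formaldehyde, permeabilized with 0.1% Triton X-100. Stained for β-tubulin (Alexa 488 secondary), actin (Alexa 546 phalloidin) and nuclei (Hoechst 33342); imaged by fluorescence microscopy at 60× and 100×.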

K562 [23] = assay: Induction of apoptosis in human K562 cells assessed as activation of caspase 3 at 0.01 to 1 uM after 24 hrs by microtitre plate fluorimeter; assay type: functional, cell-based; outline: as §3
B16-F10 = assay: Antiproliferative activity against mouse B16F10 cells after 72 hrs; assay type: functional, cell-based; conditions: B16-F10, 72 h; outline: as §2
[24] = Antitumor activity against human U87 tumor transplanted in chick chorio-allantoic membrane assessed as reduction of tumor volume at 10 uM after 4 days; assay type: functional, U-87MG ATCC; design: scale not given: the % may be the effect or the level left
Outline: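 U87 glioma cells (5 × 10⁶ in 20 µL medium) grafted on chick CAM on embryonic day 10; size-matched tumors grouped on day 2. 20 µL drug at 10 µM applied locally once daily, days 3–6 of tumor growth; controls got solvent. Volume V = 4/3πr³ from length and width, six tumors per group.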

K562 [25] = assay: Cell cycle arrest in human K562 cells assessed as accumulation at S phase at 0.05 uM after 16 hrs by flow cytometry; assay type: functional; outline: as §1
K562 [26] = assay: Cell cycle arrest in human K562 cells assessed as accumulation at G2/M phase at 0.05 uM after 6 hrs by flow cytometry; assay type: functional; outline: as §1
K562 [27] = assay: Cell cycle arrest in human K562 cells assessed as accumulation at G0/G1 phase at 1 uM after 6 hrs by flow cytometry; assay type: functional; outline: as §1
MDA-MB-231 [28] = assay: Induction of apoptosis in human MDA-MB-231 cells assessed as activation of caspase 3 at 0.01 to 1 uM after 24 hrs by microtitre plate fluorimeter; assay type: functional, cell-based; outline: as §3
K562 [29] = assay: Cell cycle arrest in human K562 cells assessed as accumulation at G0/G1 phase at 0.5 uM after 6 hrs by flow cytometry; assay type: functional; outline: as §1
HT-29 = assay: Antiproliferative activity against human HT29 cells after 72 hrs; assay type: functional, cell-based; conditions: HT-29, 72 h; outline: as §2
K562 [30] = assay: Cell cycle arrest in human K562 cells assessed as accumulation at S phase at 1 uM after 24 hrs by flow cytometry; assay type: functional; outline: as §1
HCT-116 [31] = assay: Antiproliferative activity against human HCT116 cells after 72 hrs; assay type: functional, cell-based; conditions: HCT-116, 72 h; outline: as §2
K562 [32] = assay: Cell cycle arrest in human K562 cells assessed as accumulation at G2/M phase at 0.5 uM after 6 hrs by flow cytometry; assay type: functional; outline: as §1
K562 [33] = assay: Cell cycle arrest in human K562 cells assessed as accumulation at G0/G1 phase at 0.05 uM after 6 hrs by flow cytometry; assay type: functional; outline: as §1
K562 [34] = assay: Cell cycle arrest in human K562 cells assessed as accumulation at G0/G1 phase at 1 uM after 16 hrs by flow cytometry; assay type: functional; outline: as §1
K562 [35] = assay: Cell cycle arrest in human K562 cells assessed as accumulation at G2/M phase at 1 uM after 16 hrs by flow cytometry; assay type: functional; outline: as §1
K562 [36] = assay: Cell cycle arrest in human K562 cells assessed as accumulation at G2/M phase at 0.05 uM after 16 hrs by flow cytometry; assay type: functional; outline: as §1
MDA-MB-231 [37] = assay: Effect on cell morphology in human MDA-MB-231 cells assessed as change in cellular mass at 0.050 uM after 24 hrs; assay type: functional, cell-based; outline: as §4
[38] = Inhibition of sheep brain tubulin polymerization; design: species or system Ovis aries
Outline: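 Sheep brain tubulin (about 2–3 mg/mL), purified by two assembly–disassembly cycles, in 0.1 M MES, 0.5 mM MgCl₂, 1 mM EGTA, 1 mM GTP, pH 6.6. Assembly followed by turbidity at 350 nm, 37 °C.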

K562 [39] = assay: Cell cycle arrest in human K562 cells assessed as accumulation at S phase at 1 uM after 6 hrs by flow cytometry; assay type: functional; outline: as §1
MCF7 [40] = assay: Antiproliferative activity against human MCF7 cells after 72 hrs; assay type: functional, cell-based; conditions: MCF7, 72 h; outline: as §2
K562 [41] = assay: Induction of apoptosis in human K562 cells assessed as activation of caspase 7 at 0.01 to 1 uM after 24 hrs by microtitre plate fluorimeter; assay type: functional, cell-based; outline: as §3
MCF7 [42] = assay: Cell cycle arrest in human MCF7 cells assessed as accumulation at G2/M phase at 0.1 uM after 24 hrs by flow cytometry
K562 [43] = assay: Cell cycle arrest in human K562 cells assessed as accumulation at G0/G1 phase at 0.05 uM after 24 hrs by flow cytometry; assay type: functional; outline: as §1
HCT-116 [44] = assay: Induction of apoptosis in human HCT116 cells assessed as activation of caspase 3 at 0.01 to 1 uM after 24 hrs by microtitre plate fluorimeter; assay type: functional, cell-based; outline: as §3
K562 [45] = assay: Cell cycle arrest in human K562 cells assessed as accumulation at S phase at 0.5 uM after 24 hrs by flow cytometry; assay type: functional; outline: as §1

SMILES: CC1c2ccccc2-c2c(n(C)c3ccccc23)C(=O)N1C (stereo unspecified)
IC50 (KB): 28000 nM

SMILES: O=C1NCc2ccccc2-c2c1[nH]c1ccccc21
IC50 (KB): 550 nM

SMILES: C[C@H]1NC(=O)c2[nH]c3ccccc3c2-c2ccccc21
IC50 (KB): 340 nM

SMILES: CC1NC(=O)c2[nH]c3ccccc3c2-c2ccccc21 (racemic)
IC50 (KB): 280 nM

Continued, in another order:

IC50 (MDA-MB-435): 70 nM
IC50 (L1210): 34 nM
IC50 (K562 [7]): 70 nM
IC50 (A549): 50 nM
IC50 (MDA-MB-231 [14]): 30 nM
IC50 (B16-F10): 68 nM
IC50 (HT-29): 42 nM
IC50 (HCT-116 [31]): 42 nM
IC50 [38]: 1900 nM
IC50 (MCF7 [40]): 40 nM
SMILES: CC[C@@H]1NC(=O)c2[nH]c3ccccc3c2-c2ccccc21
Activity (K562 [1]): 44.7%
Activity (K562 [2]): 24.9%
Activity (MCF7 [3]): 65.6%
Activity (K562 [4]): 20.3%
Activity (K562 [5]): 8.1%
Activity (K562 [6]): 47.3%
Activity (K562 [8]): 7.6%
Activity (K562 [9]): 51.5%
Activity (MDA-MB-231 [10]): 100%
Activity (K562 [11]): 1.2%
Activity (K562 [12]): 94.3%
Activity (K562 [13]): 52.8%
Activity (K562 [15]): 0.6%
Activity (MDA-MB-231 [16]): Active
Activity (K562 [17]): 1%
Activity (K562 [18]): 49.1%
Activity (K562 [19]): 67.8%
Activity (MDA-MB-231 [20]): 44.5%
Activity (HCT-116 [21]): Active
IC50 (KB): 37 nM
Activity (MDA-MB-231 [22]): Active
Activity (K562 [23]): Active
Activity [24]: 76%
Activity (K562 [25]): 97.6%
Activity (K562 [26]): 4.9%
Activity (K562 [27]): 0.2%
Activity (MDA-MB-231 [28]): Active
Activity (K562 [29]): 0.2%
Activity (K562 [30]): 69.5%
Activity (K562 [32]): 32%
Activity (K562 [33]): 0.3%
Activity (K562 [34]): 2.4%
Activity (K562 [35]): 43.4%
Activity (K562 [36]): 1.1%
Activity (MDA-MB-231 [37]): Active
Activity (K562 [39]): 91.1%
Activity (K562 [41]): Active
Activity (MCF7 [42]): 62.6%
Activity (K562 [43]): 14.6%
Activity (HCT-116 [44]): Active
Activity (K562 [45]): 53.4%

IC50 [38]: 51000 nM
SMILES: COc1ccc2[nH]c3c(c2c1)-c1ccccc1[C@H](C)NC3=O
IC50 (KB): 3500 nM

IC50 [38]: 1800 nM
SMILES: CC[C@H]1NC(=O)c2[nH]c3ccccc3c2-c2ccccc21
IC50 (KB): 35 nM

IC50 [38]: 1900 nM
SMILES: C[C@@H]1NC(=O)c2[nH]c3ccccc3c2-c2ccccc21
IC50 (KB): 80 nM
